Experiment [1] has as its target T1, 5-hydroxytryptamine receptor 1A (Homo sapiens, UniProt P08908).
T1 sequence (P08908 whole entry): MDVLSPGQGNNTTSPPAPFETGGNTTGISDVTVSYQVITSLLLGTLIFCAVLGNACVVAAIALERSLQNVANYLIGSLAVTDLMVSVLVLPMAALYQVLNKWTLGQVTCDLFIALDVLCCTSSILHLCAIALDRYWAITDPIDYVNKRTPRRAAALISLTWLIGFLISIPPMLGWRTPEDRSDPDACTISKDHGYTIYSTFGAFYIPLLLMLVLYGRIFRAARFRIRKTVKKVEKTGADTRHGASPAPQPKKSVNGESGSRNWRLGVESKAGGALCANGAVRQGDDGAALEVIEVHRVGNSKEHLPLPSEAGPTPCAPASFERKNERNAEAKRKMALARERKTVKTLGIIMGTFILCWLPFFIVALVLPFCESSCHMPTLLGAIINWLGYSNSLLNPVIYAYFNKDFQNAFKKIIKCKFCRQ
As to the kind of experiment: Displacement of [3H]DPAT from human 5HT1A receptor. The procedure, abridged: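 Radioligand binding in vitro using cell lines expressing the human 5-HT1A receptor. Values are mean ± SEM of at least three determinations.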
For orientation: Loss of bound radioactivity is the signal in a displacement assay; it reports binding, not function.

Experiment [2] deals with T1, 5-hydroxytryptamine receptor 1A. Description: Antagonist activity at human 5HT1A expressed in mouse LM(tK-) cells assessed as 5-HT-stimulated [35S]GTPgammaS binding. The format is functional, cell-based. The procedure, abridged: (§1)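 [35S]GTPγS binding in mouse LM(tk−) cells expressing the human 5-HT1A receptor, with binding stimulated by 300 nM 5-HT. Ki was calculated from inhibition of that stimulation. Maximal inhibition was expressed as a percentage of the stimulation produced by a maximal 5-HT concentration. Where Ki could not be obtained, inhibition was read at the highest accurately testable compound concentration.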

Experiment [3] concerns the target T2, 5-hydroxytryptamine receptor 1A (Homo sapiens) (UniProt P08908).
T2 sequence (whole entry): T1 sequence (P08908 whole entry)
Description: Antagonist activity at human 5HT1A expressed in mouse LM(tK-) cells assessed as maximal 5-HT-stimulated [35S]GTPgammaS binding relative to 5HT. Format: functional, cell-based.

Experiment [4] concerns the target T1, 5-hydroxytryptamine receptor 1A. As to the kind of experiment: Antagonist activity at human 5HT1A expressed in mouse LM(tK-) cells assessed as inhibition of 5-HT-stimulated [35S]GTP-gamma-S binding. The format is functional, cell-based. The procedure, abridged: as §1
Experiment [5] concerns the target T2, 5-hydroxytryptamine receptor 1A (Homo sapiens). Description: Antagonist activity at human 5HT1A expressed in mouse LM(tK-) cells assessed as maximal inhibition of 5-HT-stimulated [35S]GTPgammaS binding. The format is functional, cell-based. The arrangement: scale not given: the % may be the effect or the level left. For orientation: GTPγS resists hydrolysis and so accumulates on activated G proteins.

The target of experiment [6] is Beta-1 adrenergic receptor (Homo sapiens, UniProt P08588). Description: Binding affinity at human adrenergic beta-1 receptor.
Experiment [7] addresses Beta-2 adrenergic receptor (Homo sapiens, UniProt P07550). Description: Binding affinity at human adrenergic beta2 receptor.
In experiment [8] the test system is Rattus norvegicus. Description: Blockade of 8-OH-DPAT-induced increase in serum corticosterone level in Spargue-Dawley rat at 0.03 mg/kg, sc. Format: functional. Conditions: route subcutaneous. Summed up: (§2)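 Male Sprague–Dawley rats received compound sc at 0.03–1.0 mg/kg, 15 min before 0.3 mg/kg sc 8-OH-DPAT. Rats were killed 1 h after the agonist. Serum corticosterone was measured with a 3H-corticosterone kit. Results are mean and standard error, n = 5 rats per group, with percent antagonism of the 8-OH-DPAT-induced rise.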

Experiment [9] concerns Rattus norvegicus. As to the kind of experiment: Blockade of 8-OH-DPAT-induced increase in serum corticosterone level in Spargue-Dawley rat at 0.1 mg/kg, sc. Format: functional. The settings on record: route subcutaneous. The procedure, abridged: as §2
Experiment [10] concerns Rattus norvegicus. Description: Blockade of 8-OH-DPAT-induced increase in serum corticosterone level in Spargue-Dawley rat at 0.3 mg/kg, sc. The format is functional. Conditions: route subcutaneous. Summed up:
as §2

Experiment [11] has as its system Rattus norvegicus. As to the kind of experiment: Blockade of 8-OH-DPAT-induced increase in serum corticosterone level in male Spargue-Dawley rat at 1.0 mg/kg, sc. Conditions: route subcutaneous. Format: functional. Summed up: as §2
For experiment [12], the system named is Rattus norvegicus. Description: Blockade of 8-OH-DPAT-induced increase in serum corticosterone level in sc dosed Spargue-Dawley rat. The format is functional. Summed up:
as §2

In experiment [13] the target is T2, 5-hydroxytryptamine receptor 1A (Homo sapiens). Description: Antagonist activity at human 5HT1A expressed in mouse LM(tK-) cells assessed as inhibition of 5-HT-stimulated [35S]GTP-gamma-S binding at 10 uM. The arrangement: scale not given: the % may be the effect or the level left. The format is functional, cell-based. Summed up:
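Human 5-HT1A receptor expressed in mouse LM(tk-) cells. [35S]GTPγS binding was stimulated with 300 nM 5-HT, and inhibition was measured at a single compound concentration, the highest that could be accurately tested.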

Chain of Beta-1 adrenergic receptor (P08588 whole entry): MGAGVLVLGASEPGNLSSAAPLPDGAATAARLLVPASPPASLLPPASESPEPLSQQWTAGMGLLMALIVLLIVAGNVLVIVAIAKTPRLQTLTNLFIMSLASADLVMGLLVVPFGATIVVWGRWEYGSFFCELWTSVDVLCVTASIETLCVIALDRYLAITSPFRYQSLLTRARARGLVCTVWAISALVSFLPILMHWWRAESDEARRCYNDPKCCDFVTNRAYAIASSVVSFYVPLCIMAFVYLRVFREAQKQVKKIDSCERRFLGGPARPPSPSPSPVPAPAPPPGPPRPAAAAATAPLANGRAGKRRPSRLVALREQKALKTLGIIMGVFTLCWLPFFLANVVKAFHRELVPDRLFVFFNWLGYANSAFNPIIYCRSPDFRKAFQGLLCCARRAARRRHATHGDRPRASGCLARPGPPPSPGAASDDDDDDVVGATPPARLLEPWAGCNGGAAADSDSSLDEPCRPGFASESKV
Chain of Beta-2 adrenergic receptor (P07550 whole entry): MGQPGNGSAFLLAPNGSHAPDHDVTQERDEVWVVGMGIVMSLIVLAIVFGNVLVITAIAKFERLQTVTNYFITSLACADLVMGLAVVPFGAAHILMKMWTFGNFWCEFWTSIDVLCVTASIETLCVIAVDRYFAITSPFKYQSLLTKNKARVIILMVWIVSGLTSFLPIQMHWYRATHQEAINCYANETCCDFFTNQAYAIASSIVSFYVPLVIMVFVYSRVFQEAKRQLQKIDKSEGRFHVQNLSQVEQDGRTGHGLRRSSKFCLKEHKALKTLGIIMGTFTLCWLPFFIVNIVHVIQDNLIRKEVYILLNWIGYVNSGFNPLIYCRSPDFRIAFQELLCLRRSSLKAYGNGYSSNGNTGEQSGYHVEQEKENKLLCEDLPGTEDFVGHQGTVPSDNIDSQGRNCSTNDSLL

Consider `OC(CCNC1CCCCC1)COc1cccc2[nH]ccc12` (configuration not stated), for which, in experiment [1], the inhibitory constant (Ki) (commonly a measure of affinity in units of concentration, obtained from inhibition or displacement) amounted to 0.125 µM. The EC50 (commonly the concentration giving half of the maximal effect) in experiment [2] was 0.394 µM. For the same molecule, the Emax (usually the size of the effect at its maximum, as opposed to the concentration needed) in experiment [3] stood at 45.6%.
Turning to `OC(CNC1CCCCCC1)COc1cccc2[nH]ccc12` (configuration not stated), the inhibition constant Ki in experiment [4] came to 0.0113 µM; in experiment [1], 0.00682 µM. Moreover, the Activity in [5] amounted to 8.9%.
On to `CC(C)NCC(O)COc1cccc2[nH]ccc12` (configuration not stated), for which, in [5], the Activity was 9.76%.
`OC(CCOc1cccc2[nH]ccc12)CNC12CC3CC(CC(C3)C1)C2` (configuration not stated) yielded an inhibition constant (Ki) in experiment [1] of 0.551 µM.
`C[C@](O)(CNC12CC3CC(CC(C3)C1)C2)COc1cccc2[nH]ccc12` registered a Ki in [1] of 0.868 µM.
`O[C@@H](CNC12CC3CC(CC(C3)C1)C2)COc1cccc2[nH]ccc12`: the inhibitory constant (Ki) in experiment [4] was found to be 0.00465 µM; in [6], 0.00792 µM; in experiment [1], 0.00389 µM; in experiment [7], 0.00663 µM. In experiment [5], the Activity came to 6.38%.
As to `CC(C)NCC(O)CCOc1cccc2[nH]ccc12` (configuration not stated), the inhibition constant Ki in experiment [1] is 1.77 µM.
With `O[C@@H](CNC1C2CC3CC(C2)CC1C3)COc1cccc2[nH]ccc12` (some centres not stated), the Ki in experiment [4] worked out at 0.024 µM; in experiment [1], 0.0112 µM. Besides, the Activity in experiment [5] is 8.75%.
In the case of `CCC(CC)NCC(O)COc1cccc2[nH]ccc12` (configuration not stated), the Ki in [4] amounted to 0.0498 µM; in experiment [1], 0.0286 µM. In addition, the Activity in experiment [5] was determined as 4.74%.
Turning to `O[C@@H](CNC1CCCCC1)COc1cccc2[nH]ccc12`, the Ki in [4] was found to be 0.00668 µM; in experiment [6], 0.00237 µM; in experiment [1], 0.00133 µM; in experiment [7] it was 0.00375 µM. Moreover, the Activity turned out to be 7.52% in experiment [5]; 13% in experiment [8]; 26% in experiment [9]; 53% in [10]; 92% in [11]. For the same molecule, the ED50 (commonly the dose that gives a 50% effect, or the effect in half of the subjects) in experiment [12] was 2.5 mg/kg.
Take `OC(CNC1CCCC1)COc1cccc2[nH]ccc12` (configuration not stated): the results for the Ki in experiment [4] and in experiment [1] were 0.0355 µM and 0.0106 µM, respectively. Also, the Activity in [5] came to 11.8%.
Molecule `OC(CCNC12CC3CC(CC(C3)C1)C2)COc1cccc2[nH]ccc12` (configuration not stated) showed an inhibition constant (Ki) in experiment [1] of 0.0761 µM. Also, in experiment [2], the concentration for a half-maximal effect (EC50) turned out to be 0.854 µM. Moreover, the Emax in experiment [3] was determined as 51.8%.
`O[C@H](CNC12CC3CC(CC(C3)C1)C2)COc1cccc2[nH]ccc12`: the inhibition constant (Ki) in [4] is 0.0299 µM; in [1] it was 0.0183 µM. Moreover, the Activity in [5] turned out to be 3.15%.
`OC(CNC1CCCCC1)COc1ccc2[nH]ccc2c1` (configuration not stated) showed a Ki in experiment [1] greater than 3 µM.
With `O[C@H](CNC1CCCCC1)COc1cccc2[nH]ccc12`, the Ki in experiment [4] came out at 0.0508 µM; in experiment [1], 0.0261 µM. For the same molecule, the Activity in experiment [5] amounted to 8.87%.
As for `c1cc(OCCCNC2CCCC2)c2cc[nH]c2c1`, the Ki in experiment [4] was found to be 0.233 µM; in [1] it was 0.0943 µM. In experiment [5], the Activity was found to be 24.8%.
`C[C@](O)(CNC1CCCCC1)COc1cccc2[nH]ccc12` yielded an inhibition constant (Ki) in experiment [1] of 1.45 µM.
As to `OC(CNC12CC3CC(CC(C3)C1)C2)COc1ccc2[nH]ccc2c1` (configuration not stated), affinity in [1] was put at a Ki of 0.833 µM.
In turn, `COC(CNC12CC3CC(CC(C3)C1)C2)COc1cccc2[nH]ccc12` (configuration not stated) displayed an inhibition constant (Ki) in experiment [1] of 0.032 µM. Besides, the Activity in [13] worked out at 28.9%.
In the case of `OC(CCOc1cccc2[nH]ccc12)CNC1CCCCC1` (configuration not stated), the inhibitory constant (Ki) in experiment [1] is 0.872 µM.
In the case of `OC(CNC12CC3CC(CC(C3)C1)C2)COc1cccc2[nH]ccc12` (configuration not stated), the inhibition constant Ki turned out to be 0.00784 µM in experiment [4] and 0.00929 µM in experiment [1]. The Activity in experiment [5] came to 6.56%.
`COC(CNC1CCCCC1)COc1cccc2[nH]ccc12` (configuration not stated): in experiment [1], the inhibitory constant (Ki) was determined as 0.0406 µM. In addition, the Activity in [13] was determined as 36.2%.
For the molecule `OC(CNC1CCCCC1)COc1cccc2[nH]ccc12` (configuration not stated), the Ki in experiment [4] came out at 0.00983 µM; in [1] it was 0.00358 µM. In addition, in [5], the Activity was 9.88%.
In experiment [1], `c1cc(OCCCNC2CCCCC2)c2cc[nH]c2c1` displayed a Ki of 0.0784 µM. Also, in experiment [13], the Activity came to 31.3%.

(Values after ChEMBL document CHEMBL1137462, “Indoloxypropanolamine analogues as 5-HT(1A) receptor antagonists” (Bioorg Med Chem Lett, 2007).)
